One may read the MIC as the lowest concentration that inhibits growth of the organism. Lower therefore signals greater potency. For orientation: MIC90 means the lowest concentration that inhibits either 90% of growth or 90% of the strains tested, depending on the study. Read a high MIC90 as lower susceptibility.

This note sets out measurements from ChEMBL document CHEMBL1938318, “Design, synthesis and evaluation of novel molecules with a diphenyl ether nucleus as potential antitubercular agents” (Bioorg Med Chem Lett, 2012).

Values after ≈ are worked out from the molar mass of the structure shown.

Data set [1] has as its system Mycobacterium tuberculosis. Nature of the data set: Antitubercular activity against Mycobacterium tuberculosis H37Rv after 7 to 11 days by microdilution method. In kind it is functional. In outline:
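M. tuberculosis H37Rv grown in Middlebrook 7H9 with OADC, diluted in 7H9-OADC to 10⁴ CFU/mL and added to serial compound dilutions in 96-well microdilution plates. Incubated at 37 °C in humidified incubator, growth scored visually. MIC = lowest concentration with growth similar to 10 CFU inoculum-only well; isoniazid positive control.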
A general note: In broth dilution the organism is exposed to a series of concentrations in liquid medium.

Data set [2] in a line: Growth inhibition of human HepG2 cells at 20 uM after 48 hrs by MTT assay. The data set is classed as cell-based. The conditions noted are these: read-out: GI. The method in brief: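 Cells seeded at 2500/well, cultured 24 h, then exposed to compound at 20 μM for 48 h. MTT (20 μL of 5 mg/ml stock) added for 2.5 h at 37 °C. Supernatant removed, formazan dissolved in DMSO with 15–20 min shaking, absorbance read at 570 nm. Inhibitory rate is the mean of three independent experiments.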
For orientation: Tetrazolium assays rely on reduction of a dye to a coloured formazan, in cell work by metabolically active cells.

For the compound `O=C(Cc1cccc(Oc2ccccc2)c1)Nc1ccc(C(F)(F)F)cc1`, in data set [1], the MIC came to 32 mg/L (≈ 86.2 µM) and the MIC90 stood at 8 mg/L (≈ 21.5 µM). Further, the inhibition at 48 h, 20 µM in data set [2] came out at 10.3%.

With `Cc1ccc(NC(=O)Cc2cccc(Oc3ccccc3)c2)nc1`, in data set [1], the lowest concentration to inhibit growth (MIC) was 32 mg/L (≈ 101 µM) and the MIC90 was 8 mg/L (≈ 25.1 µM). The inhibition at 48 h, 20 µM in data set [2] was 12.2%.

In the case of `O=C(Cc1cccc(Oc2ccccc2)c1)Nc1ccc([N+](=O)[O-])cc1`, in data set [1], the MIC came to 32 mg/L (≈ 91.9 µM) and the MIC90 was 8 mg/L (≈ 23 µM). In addition, the inhibition at 48 h, 20 µM in data set [2] came to 36.4%.

In data set [1], `O=C(Cc1cccc(Oc2ccc(Cl)cc2)c1)Nc1cccc(Cl)c1` came in with an MIC of 32 mg/L (≈ 86 µM) and an MIC90 of 16 mg/L (≈ 43 µM). Further, the inhibition at 48 h, 20 µM in data set [2] turned out to be 27.1%.

In data set [1], `O=C(Cc1cccc(Oc2ccccc2)c1)Nc1ccc(F)c(F)c1` yielded an MIC of 32 mg/L (≈ 94.3 µM) and an MIC90 of 8 mg/L (≈ 23.6 µM). Besides, the inhibition at 48 h, 20 µM in data set [2] was determined as 26.7%.

In data set [1], `O=C(CCc1cccc(Oc2ccccc2)c1)Nc1cccc(Cl)c1` returned an MIC of 32 mg/L (≈ 91 µM) and an MIC90 of 16 mg/L (≈ 45.5 µM). The inhibition at 48 h, 20 µM in data set [2] was 25.1%.

In data set [1], `O=C(Cc1cccc(Oc2ccccc2)c1)Nc1ccc(OC(F)(F)F)cc1` had an MIC of 32 mg/L (≈ 82.6 µM) and an MIC90 of 16 mg/L (≈ 41.3 µM). In data set [2], the inhibition at 48 h, 20 µM worked out at 4.71%.

Take `O=C(Cc1cccc(Oc2ccccc2)c1)Nc1ccc(Br)cc1`: in data set [1], inhibition of growth (MIC) required 64 mg/L (≈ 167 µM) and the MIC90 turned out to be 16 mg/L (≈ 41.9 µM). Also, the inhibition at 48 h, 20 µM in data set [2] was found to be 15.7%.

`N#Cc1ccccc1NC(=O)Cc1cccc(Oc2ccccc2)c1`: the MIC in data set [1] was 32 mg/L (≈ 97.5 µM). In addition, the inhibition at 48 h, 20 µM in data set [2] turned out to be 19.1%.

As to `O=C(Cc1cccc(Oc2ccccc2)c1)Nc1cccc(Cl)c1`, in data set [1], inhibition of growth (MIC) required 32 mg/L (≈ 94.7 µM) and the MIC90 worked out at 16 mg/L (≈ 47.4 µM). For the same compound, the inhibition at 48 h, 20 µM in data set [2] came to 7.95%.

In data set [1], `NNC(=O)c1ccncc1` [ISONIAZID] yielded a minimal inhibitory concentration (MIC) of 0.0625 mg/L (≈ 0.456 µM) and an MIC90 of 0.0625 mg/L (≈ 0.456 µM). The inhibition at 48 h, 20 µM in data set [2] stood at 3.51%.

Regarding `O=C(Nc1cccc(Cl)c1)c1cccc(Oc2ccccc2)c1`, in data set [1], the minimal inhibitory concentration (MIC) came out at 32 mg/L (≈ 98.8 µM) and the MIC90 was 16 mg/L (≈ 49.4 µM). For the same compound, the inhibition at 48 h, 20 µM in data set [2] worked out at 7.07%.

For `COc1ccc(NC(=O)Cc2cccc(Oc3ccccc3)c2)c(OC)c1`, the minimum inhibitory concentration (MIC) in data set [1] is 32 mg/L (≈ 88.1 µM). For the same compound, the inhibition at 48 h, 20 µM in data set [2] was 4.11%.

In data set [1], `O=C(Cc1cccc(Oc2ccccc2)c1)Nc1cccc([N+](=O)[O-])c1` came in with an MIC of 32 mg/L (≈ 91.9 µM) and an MIC90 of 16 mg/L (≈ 45.9 µM). Further, the inhibition at 48 h, 20 µM in data set [2] stood at 0.95%.

In data set [1], `O=C(Cc1cccc(Oc2ccccc2)c1)NC(c1ccccc1)c1ccccc1` displayed a minimal inhibitory concentration (MIC) of 32 mg/L (≈ 81.3 µM) and an MIC90 of 8 mg/L (≈ 20.3 µM). Further, the inhibition at 48 h, 20 µM in data set [2] stood at 4.84%.

As for `O=C(Cc1cccc(Oc2ccccc2)c1)Nc1nccs1`, in data set [1], it took 32 mg/L (≈ 103 µM) to inhibit growth (MIC) and the MIC90 is 16 mg/L (≈ 51.6 µM). Further, the inhibition at 48 h, 20 µM in data set [2] is 39.9%.

The compound `O=C(Cc1cccc(Oc2ccccc2)c1)Nc1ccc(Cl)c(Cl)c1` returned a minimum inhibitory concentration (MIC) in data set [1] of 4 mg/L (≈ 10.7 µM). The inhibition at 48 h, 20 µM in data set [2] was found to be 7%.

In data set [1], `O=C(CCCc1cccc(Oc2ccccc2)c1)Nc1cccc(Cl)c1` displayed an MIC of 32 mg/L (≈ 87.5 µM) and an MIC90 of 16 mg/L (≈ 43.7 µM).

Turning to `O=C(Cc1cccc(Oc2ccccc2)c1)Nc1ccc(Br)cc1Cl`, in data set [1], the MIC stood at 32 mg/L (≈ 76.8 µM) and the MIC90 came to 16 mg/L (≈ 38.4 µM). Also, the inhibition at 48 h, 20 µM in data set [2] was found to be 12.8%.

Take `O=C(Cc1cccc(Oc2ccc(F)cc2)c1)Nc1cccc(Cl)c1`: in data set [1], it took 32 mg/L (≈ 89.9 µM) to inhibit growth (MIC) and the MIC90 came out at 16 mg/L (≈ 45 µM). In addition, in data set [2], the inhibition at 48 h, 20 µM is 23.5%.

As for `O=C(Nc1cccc(Cl)c1)c1ccc(Oc2ccccc2)cc1`, in data set [1], 32 mg/L (≈ 98.8 µM) was the least that counted as inhibitory (MIC) and the MIC90 amounted to 16 mg/L (≈ 49.4 µM). The inhibition at 48 h, 20 µM in data set [2] stood at 29.2%.

In data set [1], `O=C(Cc1cccc(Oc2ccccc2)c1)Nc1cccc2ccccc12` had an MIC of 64 mg/L (≈ 181 µM) and an MIC90 of 32 mg/L (≈ 90.5 µM). In data set [2], the inhibition at 48 h, 20 µM turned out to be 3.31%.

On to `COc1ccc2nc(NC(=O)Cc3cccc(Oc4ccccc4)c3)sc2c1`, for which, in data set [1], the minimal inhibitory concentration (MIC) came out at 16 mg/L (≈ 41 µM) and the MIC90 came to 8 mg/L (≈ 20.5 µM). Besides, the inhibition at 48 h, 20 µM in data set [2] was 4.29%.
